The source of these data is ChEMBL document CHEMBL1909573, “Synthesis and biological evaluation of (2,5-dihydro-1H-pyrrol-1-yl)-2H-chromen-2-ones as free radical scavengers” (Eur J Med Chem, 2011).

The subject of assay [1] is Radical scavenging activity. As to the kind of experiment: Antioxidant activity assessed as reduction in DPPH stable free radical at 50 uM after 20 mins. The class given is functional. Put shortly: (§1)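 Compound solutions in ethanol were mixed with an equal volume of DPPH in absolute ethanol, giving compound concentrations of 50 and 100. Ethanol served as the control. Absorbance at 517 nm was read after 20 and 60 min at room temperature. Each run was done at least in triplicate, with the SD of absorbance under 10% of the mean.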

Assay [2] in a line: Antioxidant activity assessed as inhibition of superoxide anion radical production at 100 uM after 2 mins by nitroblue tetrazolium method. The class given is functional. The method in brief: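 This was a nitroblue tetrazolium assay. The mixture held […] in 19 mM phosphate buffer, pH 7.4. Compounds were preincubated 2 min before NADH was added. After 2 min at room temperature, absorbance at 560 nm was read against a PMS-containing blank. Runs were done at least in triplicate.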

The test system of assay [3] is Radical scavenging activity. Nature of the assay: Antioxidant activity assessed as DPPH free radical scavenging activity at 100 uM. It counts as functional. Put shortly:
as §1

Assay [4] relates to Radical scavenging activity. Nature of the assay: Antioxidant activity assessed as reduction in DPPH free radical at 50 uM after 60 mins. It counts as functional. Put shortly:
as §1
(Loss of DPPH colour is used to gauge radical scavenging.)

Another assay deals with Glycine max. As to the kind of experiment: Inhibition of soybean lipoxygenase assessed as conversion of sodium linoleate to 13-hydroperoxylinoleic acid at 100 uM. Put shortly: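 Soybean lipoxygenase was measured by UV absorbance. Runs were done at least in triplicate, with the SD of absorbance under 10% of the mean.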
For assay [5], the system named is Radical scavenging activity. As to the kind of experiment: Antioxidant activity assessed as DPPH free radical scavenging activity at 100 uM after 60 mins. The class given is functional. Put shortly: as §1
For assay [6], the system named is Radical scavenging activity. As to the kind of experiment: Antioxidant activity assessed as DPPH free radical scavenging activity at 100 uM after 20 mins. It counts as functional. The method in brief:
as §1

A short description of assay [7]: Antioxidant activity assessed as inhibition of AAPH-induced lipid peroxidation at 100 uM. The class given is functional.
The nature of assay [8]: Antioxidant activity assessed as hydroxyl radical scavenging activity at 100 uM after 30 mins. The class given is functional.

Structures are written as SMILES. The source made the active and inactive calls. No cut-off for these calls is given here.

As a reminder, the inhibition is the relative decrease from the control value, in per cent.

As to `Cc1cc(=O)oc2cc(-n3cccc3)ccc12`, the outcome in assay [1] and in assay [4] was inactive. For the same molecule, the inhibition entry in assay [2] was “inactive”. Besides, the Activity entry is “Dose-dependent effect” in assay [3], 14% in assay [5] and 14% in [6]. In addition, the inhibition was 12% in the assay with Glycine max, 46% in assay [7] and 9% in [8].

As for `Cc1cc2ccc(=O)oc2cc1-n1cccc1`, the result in [1] and in assay [4] was inactive. For the same molecule, the inhibition entry in assay [2] was “inactive”. Also, the Activity result is “Dose-dependent effect” in assay [3], 13% in [5] and 13% in assay [6]. For the same molecule, in assay [8], the inhibition came to 88%.

`Cc1cc(=O)oc2cc(N3CC=CC3)ccc12`: the outcome in assay [1] and in assay [4] was inactive. The inhibition result in assay [2] is “inactive”. Further, the figures for the inhibition (with Glycine max; in [7]; in [8]) were 28%, 87% and 85%, respectively. Further, the values for the Activity in assay [5] and in assay [6] were 20% and 5%, respectively.

In the case of `Cc1ccc2oc(=O)ccc2c1-n1cccc1`, the outcome in [1] and in assay [4] was inactive. Besides, in assay [2], the inhibition result was “inactive”. Besides, the Activity entry in assay [3] is “Dose-dependent effect”; in assay [5] it was 7%; in [6], 7%. For the same molecule, the inhibition in the assay on Glycine max amounted to 55.5%; in assay [7], 71%; in assay [8], 91%.

As for `Cc1cc2oc(=O)ccc2cc1N1CC=CC1`, the outcome in assay [1] and in assay [4] was inactive. The inhibition result in assay [2] was “inactive”. Moreover, the Activity entry in assay [3] was “Dose-dependent effect”; in assay [5] it was 10%; in [6], 9%. Further, the results for the inhibition (in the assay with Glycine max; in assay [7]; in assay [8]) were 60%, 91% and 77%, respectively.

On to `Cc1ccc2oc(=O)ccc2c1N1CC=CC1`, for which the outcome in assay [1] and in assay [4] was inactive. The inhibition entry in [2] is “inactive”. Further, the Activity result was “Dose-dependent effect” in [3], 5% in assay [5] and 5% in [6]. Moreover, in [7], the inhibition came to 57%.

As for `Cc1cc2oc(=O)ccc2cc1-n1cccc1`, the outcome in assay [1] and in [4] was inactive. For the same molecule, in assay [2], the inhibition entry is “inactive”. The Activity entry in assay [3] was “Dose-dependent effect”; in [5], 14%; in assay [6] it was 14%.

For `CC(Cc1ccc(O)c(O)c1)C(C)Cc1ccc(O)c(O)c1` (stereo not drawn), the values for the Activity result in assay [3], in assay [5] and in [6] were “Dose-dependent effect”, 83% and 81%, respectively. Moreover, the inhibition in the assay with Glycine max came to 84%.

Turning to `Cc1c(C)c2c(c(C)c1O)CCC(C)(C(=O)O)O2` (stereo not drawn), the Activity result in assay [3] is “Dose-dependent effect”. Moreover, the inhibition in [7] stood at 73%; in assay [8], 63%.

Consider `O=c1cc(N2CC=CC2)c2ccccc2o1`, for which the result in assay [1] and in [4] was inactive. Also, the inhibition result in assay [2] was “inactive”. For the same molecule, the figures for the inhibition (with Glycine max; in assay [7]; in [8]) were 43%, 100% and 83%, respectively. Besides, the Activity in assay [5] came to 27%; in assay [6] it was 8%.

As for `Cc1ccc2ccc(=O)oc2c1`, the Activity entry was “Dose-dependent effect” in assay [3], 2% in assay [5] and 2% in [6]. Also, the inhibition in the assay with Glycine max was 89%; in assay [8] it was 44%.

Regarding `O=c1ccc2cc(N3CC=CC3)ccc2o1`, the outcome in assay [1] and in assay [4] was inactive. In addition, in assay [2], the inhibition result is “inactive”. The Activity came to 71% in assay [5] and 49% in assay [6]. For the same molecule, the inhibition in [7] worked out at 86%; in assay [8], 90%.

With `O=c1ccc2cc(-n3cccc3)ccc2o1`, the outcome in [1] and in [4] was inactive. Also, the inhibition result in [2] was “inactive”. In addition, the Activity result is “Dose-dependent effect” in [3], 19% in assay [5] and 18% in assay [6]. In assay [7], the inhibition amounted to 1%.

For `Cc1cc2ccc(=O)oc2cc1N1CC=CC1`, the result in assay [1] and in [4] was inactive. In addition, in assay [2], the inhibition entry is “inactive”. Besides, the Activity entry in assay [3] is “Dose-dependent effect”; in assay [5] it was 7%; in [6], 5%. Moreover, the inhibition is 52.5% in the assay with Glycine max, 24% in assay [7] and 41% in [8].

As for `O=c1ccc2ccccc2o1`, the Activity result in assay [3] is “Dose-dependent effect”; in [5], 21%; in [6] it was 5%. The values for the inhibition (in the assay on Glycine max; in assay [8]) were 15% and 78%, respectively.
